According to ChEMBL document CHEMBL3865797, “Design, synthesis and biological evaluation of berberine-benzimidazole hybrids as new type of potentially DNA-targeting antimicrobial agents” (Eur J Med Chem, 2016):
In brackets after ≈: the same amount, converted by molar mass.

Test system: Escherichia coli
Experiment: Antibacterial activity against Escherichia coli JM109 measured after 24 hrs by two-fold serial dilution method
Format: functional
Conditions: JM109, 24 h
Procedure, shortened: (§1)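 MIC by two-fold serial broth microdilution in 96-well plates, following NCCLS recommendations. Chloromycin, norfloxacin and fluconazole serve as reference drugs. The MIC is read as the lowest concentration that inhibits growth, in µg/mL.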

Structure (SMILES) | MIC [µg/mL]
CCCCCCCCCCn1c(COc2c(OC)ccc3cc4[n+](cc23)CCc2cc3c(cc2-4)OCO3)nc2ccccc21.[Cl-] | 32
COc1ccc2cc3[n+](cc2c1OCc1nc2ccccc2n1Cc1ccc(Cl)cc1Cl)CCc1cc2c(cc1-3)OCO2.[Cl-] | 16
CCCCCCCCCCCCCCCCn1c(COc2c(OC)ccc3cc4[n+](cc23)CCc2cc3c(cc2-4)OCO3)nc2ccccc21.[Cl-] | 64
CCCCCCCCCCCCn1c(COc2c(OC)ccc3cc4[n+](cc23)CCc2cc3c(cc2-4)OCO3)nc2ccccc21.[Cl-] | 16
CCCCCn1c(COc2c(OC)ccc3cc4[n+](cc23)CCc2cc3c(cc2-4)OCO3)nc2ccccc21.[Cl-] | 128

Test system: Staphylococcus aureus
Experiment: Antibacterial activity against Staphylococcus aureus ATCC 25923 measured after 24 hrs by two-fold serial dilution method
Format: functional
Conditions: ATCC 25923, 24 h
Procedure, shortened: as §1

Structure (SMILES) | MIC [µg/mL]
CCCCCCCCCCn1c(COc2c(OC)ccc3cc4[n+](cc23)CCc2cc3c(cc2-4)OCO3)nc2ccccc21.[Cl-] | 16
COc1ccc2cc3[n+](cc2c1OCc1nc2ccccc2n1Cc1ccc(Cl)cc1Cl)CCc1cc2c(cc1-3)OCO2.[Cl-] | 64
CCCCCCCCCCCCCCCCn1c(COc2c(OC)ccc3cc4[n+](cc23)CCc2cc3c(cc2-4)OCO3)nc2ccccc21.[Cl-] | 256
CCCCCCCCCCCCn1c(COc2c(OC)ccc3cc4[n+](cc23)CCc2cc3c(cc2-4)OCO3)nc2ccccc21.[Cl-] | 8
CCCCCn1c(COc2c(OC)ccc3cc4[n+](cc23)CCc2cc3c(cc2-4)OCO3)nc2ccccc21.[Cl-] | 64

Test system: Pseudomonas aeruginosa
Experiment: Antibacterial activity against Pseudomonas aeruginosa measured after 24 hrs by two-fold serial dilution method
Format: functional
Conditions: not given
Procedure, shortened: as §1

Structure (SMILES) | MIC [µg/mL]
CCCCCCCCCCn1c(COc2c(OC)ccc3cc4[n+](cc23)CCc2cc3c(cc2-4)OCO3)nc2ccccc21.[Cl-] | 16
COc1ccc2cc3[n+](cc2c1OCc1nc2ccccc2n1Cc1ccc(Cl)cc1Cl)CCc1cc2c(cc1-3)OCO2.[Cl-] | 32
CCCCCCCCCCCCCCCCn1c(COc2c(OC)ccc3cc4[n+](cc23)CCc2cc3c(cc2-4)OCO3)nc2ccccc21.[Cl-] | 128
CCCCCCCCCCCCn1c(COc2c(OC)ccc3cc4[n+](cc23)CCc2cc3c(cc2-4)OCO3)nc2ccccc21.[Cl-] | 512
CCCCCn1c(COc2c(OC)ccc3cc4[n+](cc23)CCc2cc3c(cc2-4)OCO3)nc2ccccc21.[Cl-] | 64

Test system: Salmonella typhi
Experiment: Antibacterial activity against Salmonella typhi measured after 24 hrs by two-fold serial dilution method
Format: functional, Salmonella enterica subsp. enterica serovar Typhi
Conditions: Salmonella enterica
Procedure, shortened: (§2)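 Two-fold serial dilution in 96-well microtest plates following NCCLS guidance (micro broth dilution). Chloromycin and norfloxacin serve as positive controls. MIC is reported in µg/mL.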

Structure (SMILES) | MIC [µg/mL]
CCCCCCCCCCn1c(COc2c(OC)ccc3cc4[n+](cc23)CCc2cc3c(cc2-4)OCO3)nc2ccccc21.[Cl-] | 2
COc1ccc2cc3[n+](cc2c1OCc1nc2ccccc2n1Cc1ccc(Cl)cc1Cl)CCc1cc2c(cc1-3)OCO2.[Cl-] | 16
CCCCCCCCCCCCCCCCn1c(COc2c(OC)ccc3cc4[n+](cc23)CCc2cc3c(cc2-4)OCO3)nc2ccccc21.[Cl-] | 128
CCCCCCCCCCCCn1c(COc2c(OC)ccc3cc4[n+](cc23)CCc2cc3c(cc2-4)OCO3)nc2ccccc21.[Cl-] | 8
CCCCCn1c(COc2c(OC)ccc3cc4[n+](cc23)CCc2cc3c(cc2-4)OCO3)nc2ccccc21.[Cl-] | 4

Test system: Micrococcus luteus
Experiment: Antibacterial activity against Micrococcus luteus ATCC 4698 measured after 24 hrs by two-fold serial dilution method
Format: functional
Conditions: NCTC 2665, 24 h
Procedure, shortened: as §1

Structure (SMILES) | MIC [µg/mL]
CCCCCCCCCCn1c(COc2c(OC)ccc3cc4[n+](cc23)CCc2cc3c(cc2-4)OCO3)nc2ccccc21.[Cl-] | 32
COc1ccc2cc3[n+](cc2c1OCc1nc2ccccc2n1Cc1ccc(Cl)cc1Cl)CCc1cc2c(cc1-3)OCO2.[Cl-] | 16
CCCCCCCCCCCCCCCCn1c(COc2c(OC)ccc3cc4[n+](cc23)CCc2cc3c(cc2-4)OCO3)nc2ccccc21.[Cl-] | 128
CCCCCCCCCCCCn1c(COc2c(OC)ccc3cc4[n+](cc23)CCc2cc3c(cc2-4)OCO3)nc2ccccc21.[Cl-] | 128
CCCCCn1c(COc2c(OC)ccc3cc4[n+](cc23)CCc2cc3c(cc2-4)OCO3)nc2ccccc21.[Cl-] | 32

Test system: Bacillus subtilis
Experiment: Antibacterial activity against Bacillus subtilis measured after 24 hrs by two-fold serial dilution method
Format: functional
Conditions: not given
Procedure, shortened: as §1

Structure (SMILES) | MIC [µg/mL]
CCCCCCCCCCn1c(COc2c(OC)ccc3cc4[n+](cc23)CCc2cc3c(cc2-4)OCO3)nc2ccccc21.[Cl-] | 32
COc1ccc2cc3[n+](cc2c1OCc1nc2ccccc2n1Cc1ccc(Cl)cc1Cl)CCc1cc2c(cc1-3)OCO2.[Cl-] | 512
CCCCCCCCCCCCCCCCn1c(COc2c(OC)ccc3cc4[n+](cc23)CCc2cc3c(cc2-4)OCO3)nc2ccccc21.[Cl-] | 512
CCCCCCCCCCCCn1c(COc2c(OC)ccc3cc4[n+](cc23)CCc2cc3c(cc2-4)OCO3)nc2ccccc21.[Cl-] | 512
CCCCCn1c(COc2c(OC)ccc3cc4[n+](cc23)CCc2cc3c(cc2-4)OCO3)nc2ccccc21.[Cl-] | 32

Test system: not listed separately
Experiment: Antifungal activity against Saccharomyces cerevisiae measured after 24 hrs by two-fold serial dilution method
Format: functional
Conditions: not given
Procedure, shortened: as §1

Structure (SMILES) | MIC80 [µg/mL]
OC(Cn1cncn1)(Cn1cncn1)c1ccc(F)cc1F [FLUCONAZOLE] | 16 (≈ 52.2 µM)
CCCCCCCCCCn1c(COc2c(OC)ccc3cc4[n+](cc23)CCc2cc3c(cc2-4)OCO3)nc2ccccc21.[Cl-] | 512
COc1ccc2cc3[n+](cc2c1OCc1nc2ccccc2n1Cc1ccc(Cl)cc1Cl)CCc1cc2c(cc1-3)OCO2.[Cl-] | 512
CCCCCCCCCCCCCCCCn1c(COc2c(OC)ccc3cc4[n+](cc23)CCc2cc3c(cc2-4)OCO3)nc2ccccc21.[Cl-] | 512
CCCCCCCCCCCCn1c(COc2c(OC)ccc3cc4[n+](cc23)CCc2cc3c(cc2-4)OCO3)nc2ccccc21.[Cl-] | 512
CCCCCn1c(COc2c(OC)ccc3cc4[n+](cc23)CCc2cc3c(cc2-4)OCO3)nc2ccccc21.[Cl-] | 512

Test system: not listed separately
Experiment: Antifungal activity against Candida utilis measured after 24 hrs by two-fold serial dilution method
Format: functional
Conditions: Cyberlindnera jadinii
Procedure, shortened: as §1

Structure (SMILES) | MIC80 [µg/mL]
OC(Cn1cncn1)(Cn1cncn1)c1ccc(F)cc1F [FLUCONAZOLE] | 8 (≈ 26.1 µM)
CCCCCCCCCCn1c(COc2c(OC)ccc3cc4[n+](cc23)CCc2cc3c(cc2-4)OCO3)nc2ccccc21.[Cl-] | 8
COc1ccc2cc3[n+](cc2c1OCc1nc2ccccc2n1Cc1ccc(Cl)cc1Cl)CCc1cc2c(cc1-3)OCO2.[Cl-] | 2
CCCCCCCCCCCCCCCCn1c(COc2c(OC)ccc3cc4[n+](cc23)CCc2cc3c(cc2-4)OCO3)nc2ccccc21.[Cl-] | 128
CCCCCCCCCCCCn1c(COc2c(OC)ccc3cc4[n+](cc23)CCc2cc3c(cc2-4)OCO3)nc2ccccc21.[Cl-] | 16
CCCCCn1c(COc2c(OC)ccc3cc4[n+](cc23)CCc2cc3c(cc2-4)OCO3)nc2ccccc21.[Cl-] | 8

Test system: Proteus vulgaris
Experiment: Antibacterial activity against Bacillus proteus ATCC 13315 measured after 24 hrs by two-fold serial dilution method
Format: functional
Conditions: ATCC 13315, 24 h
Procedure, shortened: as §1

Structure (SMILES) | MIC [µg/mL]
CCCCCCCCCCn1c(COc2c(OC)ccc3cc4[n+](cc23)CCc2cc3c(cc2-4)OCO3)nc2ccccc21.[Cl-] | 512
COc1ccc2cc3[n+](cc2c1OCc1nc2ccccc2n1Cc1ccc(Cl)cc1Cl)CCc1cc2c(cc1-3)OCO2.[Cl-] | 8
CCCCCCCCCCCCCCCCn1c(COc2c(OC)ccc3cc4[n+](cc23)CCc2cc3c(cc2-4)OCO3)nc2ccccc21.[Cl-] | 512
CCCCCCCCCCCCn1c(COc2c(OC)ccc3cc4[n+](cc23)CCc2cc3c(cc2-4)OCO3)nc2ccccc21.[Cl-] | 512
CCCCCn1c(COc2c(OC)ccc3cc4[n+](cc23)CCc2cc3c(cc2-4)OCO3)nc2ccccc21.[Cl-] | 128

Test system: Staphylococcus aureus
Experiment: Antibacterial activity against methicillin-resistant Staphylococcus aureus N315 measured after 24 hrs by two-fold serial dilution method
Format: functional
Conditions: N315, 24 h
Procedure, shortened: as §2

Structure (SMILES) | MIC [µg/mL]
CCCCCCCCCCn1c(COc2c(OC)ccc3cc4[n+](cc23)CCc2cc3c(cc2-4)OCO3)nc2ccccc21.[Cl-] | 16
COc1ccc2cc3[n+](cc2c1OCc1nc2ccccc2n1Cc1ccc(Cl)cc1Cl)CCc1cc2c(cc1-3)OCO2.[Cl-] | 4
CCCCCCCCCCCCCCCCn1c(COc2c(OC)ccc3cc4[n+](cc23)CCc2cc3c(cc2-4)OCO3)nc2ccccc21.[Cl-] | 256
CCCCCCCCCCCCn1c(COc2c(OC)ccc3cc4[n+](cc23)CCc2cc3c(cc2-4)OCO3)nc2ccccc21.[Cl-] | 128
CCCCCn1c(COc2c(OC)ccc3cc4[n+](cc23)CCc2cc3c(cc2-4)OCO3)nc2ccccc21.[Cl-] | 16

Test system: Candida albicans
Experiment: Antifungal activity against Candida albicans ATCC 76615 measured after 24 hrs by two-fold serial dilution method
Format: functional
Conditions: ATCC 76615, 24 h
Procedure, shortened: as §1

Structure (SMILES) | MIC80 [µg/mL]
OC(Cn1cncn1)(Cn1cncn1)c1ccc(F)cc1F [FLUCONAZOLE] | 1 (≈ 3.27 µM)
CCCCCCCCCCn1c(COc2c(OC)ccc3cc4[n+](cc23)CCc2cc3c(cc2-4)OCO3)nc2ccccc21.[Cl-] | 8
COc1ccc2cc3[n+](cc2c1OCc1nc2ccccc2n1Cc1ccc(Cl)cc1Cl)CCc1cc2c(cc1-3)OCO2.[Cl-] | 512
CCCCCCCCCCCCCCCCn1c(COc2c(OC)ccc3cc4[n+](cc23)CCc2cc3c(cc2-4)OCO3)nc2ccccc21.[Cl-] | 64
CCCCCCCCCCCCn1c(COc2c(OC)ccc3cc4[n+](cc23)CCc2cc3c(cc2-4)OCO3)nc2ccccc21.[Cl-] | 16
CCCCCn1c(COc2c(OC)ccc3cc4[n+](cc23)CCc2cc3c(cc2-4)OCO3)nc2ccccc21.[Cl-] | 32

Test system: Aspergillus flavus
Experiment: Antifungal activity against Aspergillus flavus measured after 24 hrs by two-fold serial dilution method
Format: functional
Conditions: not given
Procedure, shortened: as §1

Structure (SMILES) | MIC80 [µg/mL]
OC(Cn1cncn1)(Cn1cncn1)c1ccc(F)cc1F [FLUCONAZOLE] | 256 (≈ 836 µM)
CCCCCCCCCCn1c(COc2c(OC)ccc3cc4[n+](cc23)CCc2cc3c(cc2-4)OCO3)nc2ccccc21.[Cl-] | 8
COc1ccc2cc3[n+](cc2c1OCc1nc2ccccc2n1Cc1ccc(Cl)cc1Cl)CCc1cc2c(cc1-3)OCO2.[Cl-] | 16
CCCCCCCCCCCCCCCCn1c(COc2c(OC)ccc3cc4[n+](cc23)CCc2cc3c(cc2-4)OCO3)nc2ccccc21.[Cl-] | 128
CCCCCCCCCCCCn1c(COc2c(OC)ccc3cc4[n+](cc23)CCc2cc3c(cc2-4)OCO3)nc2ccccc21.[Cl-] | 128
CCCCCn1c(COc2c(OC)ccc3cc4[n+](cc23)CCc2cc3c(cc2-4)OCO3)nc2ccccc21.[Cl-] | 16
